The list is not random: actives were taken first. Their share in the collection is about 3.2%.
OX1R antag-1: antagonists of human orexin 1 receptor (OX1R) | O43613 | OX1R-expressing cells, FRET antagonist read-out | inhibition, % at 6.6 µM | 330,000 compounds, 1.8% hits; in the data active = inhibition mostly above about 38%, no sharp cut-off; inactive = mostly below about 40%
Target sequence (O43613 whole entry, looked up): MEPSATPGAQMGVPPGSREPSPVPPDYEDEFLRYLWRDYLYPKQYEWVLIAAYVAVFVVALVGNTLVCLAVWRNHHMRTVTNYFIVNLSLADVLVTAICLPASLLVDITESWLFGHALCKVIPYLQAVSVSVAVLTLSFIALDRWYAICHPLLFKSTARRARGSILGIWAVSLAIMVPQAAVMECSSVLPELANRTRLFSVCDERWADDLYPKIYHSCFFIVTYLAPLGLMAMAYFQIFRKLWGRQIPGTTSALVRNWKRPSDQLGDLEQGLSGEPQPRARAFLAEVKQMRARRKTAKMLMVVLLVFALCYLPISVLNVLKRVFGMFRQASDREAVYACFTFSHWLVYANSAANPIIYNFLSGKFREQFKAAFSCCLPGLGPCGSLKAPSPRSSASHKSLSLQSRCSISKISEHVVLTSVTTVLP
CHO parental Ca: signal in parental CHO cells, OX1R antagonist counter-screen; parental CHO-K1, ATP-induced calcium, Fluo-8 fluorescence; inhibition, % at 5.6 µM; 330,000 compounds, 0.63% hits; AID 463079;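 active = inhibition above that plate's mean sample inhibition plus 3 SD, cut at about 26% in these data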
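Test system: untransfected parental CHO cell line; also added: ATP stimulus; dosing: 5.6 µM, single dose; signal: calcium-sensitive Fluo-8 fluorescence; measure: percent inhibition of ATP-evoked calcium rise, normalized to controls; benchmarks: low control ATP plus DMSO, high control DMSO only; replication: one well per compound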
GPR7 antagonist: blocks human GPR7 receptor signaling; 290,000 compounds, 1.1% hits; inhibition, % at 4.4 µM; GPR7-expressing cells, fluorescence antagonist assay; in the data active = inhibition above about 16%, passing the limit was not always enough;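 also: cells stimulated with the agonist NPW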
OX1R antag-2: human HCRTR1 antagonism. inhibition, % at 5 µM. CHO/OX1R cells, Fluo-8 calcium fluorescence, orexin A. 330,000 compounds, 0.43% hits;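 active = inhibition above its plate's threshold, mean inhibition of all tested compounds on the plate plus 3 SD, cut at about 37% in these data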
TRPN1 ag: agonists of zebrafish TRPN1 channel; 220,000 compounds, 0.18% hits; HEK293 zebrafish TRPN1-YFP, Fluo-8 calcium fluorescence; 100% = response to 87 µM carbachol; activation, % at 3 µM;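 active = activation above its plate's cutoff, the mean activation of test wells on that plate plus 3 SD, cut at about 19% in these data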
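System: zebrafish TRPN1-YFP in HEK293 cells / Dosing: 3 µM single point / Timing: dye loading 1 h at 37 °C, then 30 min room temperature / Signal: Fluo-8 calcium fluorescence, excitation 470-495 nm, emission 515-575 nm / Read-out basis: percent activation from peak over basal fluorescence ratio, control-normalized / Control set: high carbachol 87 µM, low DMSO alone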
TRPML3 ag: agonists of human TRPML3 channel | 220,000 compounds, 0.29% hits | HEK293 TRPML3-YFP, Fluo-8 calcium fluorescence; 100% = the carbachol control signal | Q8TDD5 | activation, % at 3 µM;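 active = activation above its plate's cutoff, the mean activation of the plate's test wells plus 3 SD, cut at about 12% in these data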
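Test system: TRPML3-YFP stable HEK293 cells. Doses: single point at 3 µM. Incubation: dye loading 1 h 37 °C then 30 min ambient, 125 s read. Signal: Fluo-8 calcium dye fluorescence, ex 470-495, em 515-575 nm. Measure: percent activation from peak-to-basal fluorescence ratio, scaled between DMSO and carbachol.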
Hits are given with their value; . = inactive; / = no result shown.

SMILES	OX1R antag-1	CHO parental Ca	GPR7 antagonist	OX1R antag-2	TRPN1 ag	TRPML3 ag
COc1cc(/C=N/NC(=O)C(=O)/C=C2\NC3(CCCC3)Cc3ccccc32)ccc1O	61	.	.	.	.	.
Cc1ccc2nc3ccc(N4CCCCCCC4)nn3c(=O)c2c1	.	.	.	.	.	.
Cc1ccc(NC(=O)CSc2nnnn2-c2ccc3c(c2)OCO3)cc1C	.	.	.	.	.	.
COc1cc(/C=C/c2nnc3c4ccccc4ncn23)cc(OC)c1OC	64.8	.	.	.	.	.
O=C(Nc1ccccc1)N1CCN(Cc2ccc(Cl)cc2)CC1	.	.	.	.	.	.
CCOc1ccc(NC(=O)c2ccc(N3CC4CC(C3)c3cccc(=O)n3C4)c(NC(=O)CCN3CCOCC3)c2)cc1 (centres undefined)	.	.	.	.	/	/
C/C(=N\Nc1ccc(Cl)cc1)c1c(O)cc(C)oc1=O	.	.	.	.	.	.
CC1(NC(=O)CC(c2ccccc2)(c2ccccc2)c2ccccc2)CCN(CCCc2ccccc2)C1=O (centres undefined)	.	.	/	.	/	/
COc1ccc(C2(C)NC(=O)N(CC(=O)Nc3ccc(-c4nc5ccc(C)cc5s4)cc3)C2=O)cc1 (centres undefined)	.	29.4	.	.	.	.
Cc1csc2c(N3CCN(C(=S)Nc4ccc(F)cc4F)CC3)ncnc12	.	39	.	.	.	.
O=C(c1ccccc1)N(Cc1ccccc1)Cc1ccccc1	.	.	.	.	/	/
CSCCC(NS(=O)(=O)c1ccc(C)cc1)C(=O)N1CC=C(c2ccccc2)CC1 (centres undefined)	.	.	/	.	/	/
COc1cccc(NC(=O)N(Cc2ccco2)C(C)c2cccs2)c1 (centres undefined)	.	.	.	.	.	.
Cc1ccccc1NS(=O)(=O)c1ccc(NS(=O)(=O)c2cccs2)cc1	.	.	.	.	/	/
O=S1(=O)NC(C2CC2c2ccccc2)CCO1 (centres undefined)	.	.	.	.	/	/
CCOC(=O)c1c(NC(=O)C(C)N2CCN(C(=O)c3ccco3)CC2)sc2c1CCCC2 (centres undefined)	.	59.8	.	65.8	.	.
O=C(CNS(=O)(=O)c1ccc(Br)cc1)N1CCN(Cc2ccccc2)CC1	.	.	.	.	/	/
CCOc1cc(CNCCc2ccc(S(N)(=O)=O)cc2)cc(Cl)c1OCc1ccccc1	.	58	.	55	.	.
N#Cc1ccc(NC(=O)CNc2cc(S(=O)(=O)N3CCOCC3)ccc2NCC2CCCO2)cc1 (centres undefined)	.	39	.	.	.	.
CCn1cc(C(=O)N2CCN(c3ccc([N+](=O)[O-])cc3)CC2)c(=O)c2ccc(C)nc21	45	.	.	.	.	.
COc1ccc(CNc2ccc3cn[nH]c3c2)c(OC)c1OC	36.9	.	.	.	.	.
CCc1ccc(C(=O)CN2C(=O)NC(C)(CCc3ccccc3)C2=O)cc1 (centres undefined)	.	.	.	.	.	.
Cc1cccc(C)c1NC(=O)CN(C)C(=O)c1cccc(S(=O)(=O)N2CCN(c3ccc(F)cc3)CC2)c1	.	.	/	.	/	/
COc1ccc(-c2csc(NC(=O)C3CCN(c4ncnc5sc(C)c(C)c45)CC3)n2)cc1OC	76	75	/	45	/	/
COCCn1c(-c2ccc(Cl)cc2)cnc1SCC(=O)NCc1cccs1	.	.	19.9	.	.	.
SMILES	OX1R antag-1	CHO parental Ca	GPR7 antagonist	OX1R antag-2	TRPN1 ag	TRPML3 ag
CCc1noc(C)c1C(=O)Nc1nc(-c2ccc(OC)c(OC)c2)cs1	61	.	/	.	/	/
O=C(O)c1ccccc1-c1ccc(/C=C/c2cc(C(F)(F)F)[nH]c(=O)n2)o1	/	/	.	/	81.2	28.1
COc1ccc(C(=O)N2CCN(C(=O)Cc3ccccc3)CC2)cc1	.	.	.	.	.	.
COc1cnc(-c2ccccn2)nc1Sc1ccc(F)cc1	.	.	.	.	.	.
CCOP(=O)(OCC)C(C)(C)NC(=O)c1cc([N+](=O)[O-])cc([N+](=O)[O-])c1	59.3	.	.	.	.	.
Cc1ccc(CNn2cn[nH]c2=S)cc1	.	.	/	.	/	/
Cc1ccc(NC(=O)CSCC(=O)Nc2cccc(S(=O)(=O)N3CCCCCC3)c2)cc1	.	.	/	.	/	/
Cc1nnc(-c2ccccc2)c[n+]1[O-]	56	.	.	.	.	.

Bioassay records from PubChem.
